The format of series [1] is in vivo, healthy Japanese males. The method, boiled down: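 Open-label add-on study in 12 males: luseogliflozin 5 mg Day 1, pioglitazone 30 mg Days 2–7, both Day 8, dosed before breakfast. Blood was drawn pre-dose and 0.25–24 h on Days 1, 7 and 8. LC–MS/MS measured luseogliflozin (0.05–100 ng/mL) and pioglitazone with M-III/M-IV (10–2000 ng/mL). […] GMR with 90% CI was by ANOVA with treatment fixed and subject random.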

In the next series the test system is OAT1. Conditions: in vitro; ref Taisho Pharmaceutical Co., Ltd., data on file; cited from earlier work.
The test system of a further series is CYP2D6. Conditions: in vitro; ref Taisho Pharmaceutical Co., Ltd., data on file; cited from earlier work.
Series [2] is described as follows: 24-h cumulative urinary glucose excretion. The series is classed as in vivo, healthy Japanese males. Conditions: luseogliflozin in combination with an OAD. The method, boiled down: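 Healthy males, 12 per study. Pooled urine was collected for 24 h pre-dose and 0–24 h post-dose, and urine glucose was measured. Glimepiride arm: randomized three-way crossover of single doses (luseogliflozin 5 mg, glimepiride 1 mg, or both) before breakfast, with ≥7-day washout. Metformin arm: same design with 250 mg under fasting. Voglibose arm: add-on design, urine collected Days 1, 7 and 8.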

The next series relates to CYP1A2. Conditions: in vitro; ref Taisho Pharmaceutical Co., Ltd., data on file; cited from earlier work.
Series [3] deals with organic cation transporter 2. Conditions: in vitro; ref Taisho Pharmaceutical Co., Ltd., data on file; cited from earlier work.
The subject of a further series is CYP2A6. Conditions: in vitro; ref Taisho Pharmaceutical Co., Ltd., data on file; cited from earlier work.
The subject of a further series is CYP2E1. As to conditions: in vitro; ref Taisho Pharmaceutical Co., Ltd., data on file; cited from earlier work.
The next series concerns CYP2C9. As to conditions: in vitro; ref Taisho Pharmaceutical Co., Ltd., data on file; cited from earlier work.
For series [4] the following is noted: ref Taisho Pharmaceutical Co., Ltd., data on file; cited from earlier work.
A further series concerns OAT3. Conditions: in vitro; ref Taisho Pharmaceutical Co., Ltd., data on file; cited from earlier work.
For a further series, the system named is CYP3A4. As to conditions: in vitro; ref Taisho Pharmaceutical Co., Ltd., data on file; cited from earlier work.
The test system of a further series is CYP2B6. As to conditions: in vitro; ref Taisho Pharmaceutical Co., Ltd., data on file; cited from earlier work.
The next series has as its system CYP2C8. Conditions: in vitro; ref Taisho Pharmaceutical Co., Ltd., data on file; cited from earlier work.
Another series has as its system P-glycoprotein. Conditions: in vitro; ref Taisho Pharmaceutical Co., Ltd., data on file; cited from earlier work.
The format of series [5] is in vivo, healthy Japanese males. Conditions: co-administered with miglitol. The method, boiled down:
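Randomized open-label crossover in 12 males using six sequences with ≥7-day washout. Single oral doses of luseogliflozin 5 mg, miglitol 50 mg, or both were given before breakfast while hospitalized. Venous blood was drawn pre-dose and 0.25–24 h post-dose. Plasma luseogliflozin was measured by LC–MS/MS (0.05–100 ng/mL). Cmax was derived non-compartmentally. GMR with 90% CI, combination vs alone, used ANOVA with treatment, sequence and timing fixed and subject random.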

The conditions of series [6]: cited from earlier work.
Series [7] has as its system breast cancer resistance protein. Conditions: in vitro; ref Taisho Pharmaceutical Co., Ltd., data on file; cited from earlier work.
The nature of another series: Safety assessments. The series is classed as in vivo, healthy Japanese males. The method, boiled down: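 Safety was monitored across six single-site studies of 12 healthy males aged 20–39 years, hospitalized during dosing. Adverse events were recorded by nature and frequency, including changes in laboratory values, vital signs and 12-lead ECG. Investigators judged hypoglycemia from symptoms or blood glucose.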

A further series has as its system OATP1B1. As to conditions: in vitro; ref Taisho Pharmaceutical Co., Ltd., data on file; cited from earlier work.

Here are results for two molecules from publication PMC4449380 (Advances in Therapy, 2015).

Where two headings read alike, the source gives them in different places.

What is called IC50 is the concentration that gives 50% inhibition. As to `CCOc1ccc(Cc2cc([C@@H]3S[C@H](CO)[C@@H](O)[C@H](O)[C@H]3O)c(OC)cc2C)cc1` [Luseogliflozin, (1S)-1,5-Anhydro-1-[5-(4-ethoxybenzyl)-2-methoxy-4-methylphenyl]-1-thio-D-glucitol], the “change in C max of luseogliflozin” value in series [1] (co-administered with pioglitazone) and in series [5] was “about 15%” throughout. Besides, the IC50 (in the series on OAT1; with CYP2D6; with CYP1A2; in series [3]; in the series on CYP2A6; in the series on CYP2E1) was above 100 µM each time. Moreover, the IC50 in the series with CYP2C9, in the series with OAT3, in the series on CYP3A4, with CYP2B6, in the series with CYP2C8 and in the series on P-glycoprotein was above 100 µM in each case. In addition, the IC50 (in series [7]; with OATP1B1) was above 100 µM in each case. Moreover, the “UGE compared with luseogliflozin alone” value in series [2] is “slightly reduced”. Further, the “enzymes involved in the metabolism” value in [4] was “cytochrome P450 (CYP) isoforms 3A4/5, 4A11, 4F2, and 4F3B, and UDP-glucuronosyltransferase 1A1”. For the same molecule, the incidence of hypoglycemia in series [6] (in combination with a sulfonylurea, over 52 weeks) is listed as 10.7%; in series [6] (in combination with other classes of OADs), 0.9–3.4%. Moreover, in series [6] (in combination with other classes of OADs for 52 weeks), the “hemoglobin A1c and fasting plasma glucose” value is reported as “significantly reduced”. Further, in series [6] (in combination with other classes of OADs, 52 weeks), the “rate of adverse drug reactions” value is reported as 12.4–25.4%. In addition, the “serious adverse events or adverse events requiring treatment discontinuation” value in “Safety assessments” (all six studies, luseogliflozin alone or with OADs) is recorded as “no serious adverse events”. The “changes in laboratory tests, vital signs, or electrocardiography” value in “Safety assessments” (all studies) is reported as “no clinically relevant changes”. In addition, the hypoglycemia entry in the series “Safety assessments” (any of the studies) is recorded as “no episodes of hypoglycemia”. Further, the adverse events entry in the series “Safety assessments” (luseogliflozin administered alone or in combination with the other OADs) was “no adverse events”; in the series “Safety assessments” (luseogliflozin in combination with glimepiride, mild in severity), “One adverse event (white blood cell urine positive) occurred in one subject”; in “Safety assessments” (luseogliflozin in combination with metformin (nausea; nausea and headache), mild in severity), “three events occurred in two subjects”.

Consider `CCc1ccc(CCOc2ccc(CC3SC(=O)NC3=O)cc2)nc1` (racemic) [Pioglitazone, (±)-5(-)[p(-)[2-(5-ethyl-2-pyridyl)ethoxy]benzyl]-2,4-thiazolidinedione, reference compound], for which, in series [1] (co-administration with luseogliflozin), the “decrease in C max and AUC0–24h of pioglitazone” value is listed as “about 10%”.
